{"data": "Published values of several laboratories", "target": "Bone morphogenetic protein receptor type-1A (BMPR1A, Homo sapiens, UniProt P36894)", "note": "Protocols differ between the studies behind these lines."}
{"Structure (SMILES)": "COc1cnc(Nc2cccc(S(N)(=O)=O)c2)nc1N1CCN(c2ccccc2)C(=O)C1", "assay": "binding, competition with immobilised ligand", "setting": "1 µM", "remaining binding [%]": 67}
{"Structure (SMILES)": "Cc1cnn2ncc(-c3ccnc(N(C)C)n3)c2c1", "assay": "binding", "setting": "1 µM", "remaining binding [%]": 100}
{"Structure (SMILES)": "CN(C)c1ncnc(-c2ccc3nc(Nc4cc(CN5CCN(C(=O)CC(F)(F)F)CC5)ccn4)[nH]c3c2)c1Cl", "assay": "cell-free assay, competition with immobilised ligand", "setting": "1 µM", "remaining binding [%]": 95}
{"Structure (SMILES)": "COc1cnc(Nc2cccc(S(N)(=O)=O)c2)nc1N1CCN(c2ccccc2)CC1", "assay": "binding, competition with immobilised ligand", "setting": "1 µM", "remaining binding [%]": 100}
{"Structure (SMILES)": "c1cnn2ncc(-c3ccnc(N4CCC45COC5)n3)c2c1", "assay": "binding", "setting": "1 µM", "remaining binding [%]": 88}
{"Structure (SMILES)": "O=C(NS(=O)(=O)c1ccc(NCC2CCOCC2)c([N+](=O)[O-])c1)c1ccc(N2CCN(Cc3ccc(C(F)(F)F)cc3-c3ccc(Cl)cc3)CC2)cc1Oc1cnc2[nH]ccc2c1", "assay": "cell-free assay, competition with immobilised ligand", "setting": "1 µM", "remaining binding [%]": 81}
{"Structure (SMILES)": "O=C(c1ccc(Nc2ncc(Cl)c(-c3ccc(Cl)s3)n2)cc1)N1CCC(N2CCCC2)CC1", "assay": "binding, competition with immobilised ligand", "setting": "1 µM", "remaining binding [%]": 59}
{"Structure (SMILES)": "Nc1ncc2c(n1)-c1c([nH]c3ccc(C#CC4CC4)cc13)CCCC2", "assay": "binding, competition with immobilised ligand", "setting": "1 µM", "remaining binding [%]": 95}
{"Structure (SMILES)": "CN(c1ccnc(CNc2nc(Nc3ccc4c(c3)CC(=O)N4)ncc2C(F)(F)F)n1)S(C)(=O)=O", "assay": "binding, competition with immobilised ligand", "setting": "1 µM", "remaining binding [%]": 89}
{"Structure (SMILES)": "O=C(NCCCN1CCOCC1)c1ccc(Nc2ncc(Cl)c(-c3ccc(Cl)s3)n2)cc1", "assay": "binding, competition with immobilised ligand", "setting": "1 µM", "remaining binding [%]": 86}
{"Structure (SMILES)": "CN(C)c1nccc(-c2cnc3ncccn23)n1", "assay": "binding", "setting": "1 µM", "remaining binding [%]": 100}
{"Structure (SMILES)": "CS(=O)(=O)NCC[C@H](NC(=O)c1cncc2c1cnn2-c1ccc(F)cc1)c1ccnc(S(C)(=O)=O)c1", "assay": "binding, competition with immobilised ligand", "setting": "1 µM", "remaining binding [%]": 92}
{"Structure (SMILES)": "COc1ncc2cc3ccccc3nc2c1C#N", "assay": "binding, competition with immobilised ligand", "setting": "5 µM", "remaining binding [%]": 94}
{"Structure (SMILES)": "N[C@H]1CCN(c2nccc(-c3cnn4ncccc34)n2)C1", "assay": "binding", "setting": "1 µM", "remaining binding [%]": 75}
{"Structure (SMILES)": "CCN1CCN(Cc2ccc(C(=O)Nc3ccc(C)c(Oc4ccc5c(c4)CC(=O)N5)c3)cc2C(F)(F)F)CC1", "assay": "binding, competition with immobilised ligand", "setting": "1 µM", "remaining binding [%]": 100}
{"Structure (SMILES)": "CN(C)c1ncc(F)c(-c2cnn3ncccc23)n1", "assay": "binding", "setting": "1 µM", "remaining binding [%]": 100}
{"Structure (SMILES)": "Cc1nccc(COC(=O)N2C[C@@H]3[C@@H](CNC(=O)c4ccc5[nH]nnc5c4)[C@@H]3C2)n1", "assay": "binding, competition with immobilised ligand", "setting": "1 µM", "remaining binding [%]": 85}
{"Structure (SMILES)": "O=C(NCC1CCOCC1)c1n[nH]cc1NC(=O)c1c(F)cccc1F", "assay": "binding, competition with immobilised ligand", "setting": "1 µM", "remaining binding [%]": 89}
{"Structure (SMILES)": "FC(F)(F)c1ccc2c(c1)nc(-c1cccnc1)n2C1CC1", "assay": "cell-free assay, competition with immobilised ligand", "setting": "1 µM", "remaining binding [%]": 93}
{"Structure (SMILES)": "Cc1cnc(Nc2ccc(C(=O)N3CCC(N4CCCC4)CC3)cc2)nc1-c1cc2ccccc2s1", "assay": "binding, competition with immobilised ligand", "setting": "1 µM", "remaining binding [%]": 60}
